Data on 88 compounds can be found in PubChem BioAssay AID624467 (The Scripps Research Institute Molecular Screening Center, 2012).

Hit rate of the full screen: of about 360,000 compounds, about 3,600 (1%) were called active. This is one part of a sample in which actives are shown more often than they occur.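 The calls were made as follows: active = activation above the mean activation of all test compounds in the run plus 3 SD (cut at about 38% in these data); inactive = the rest.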

Chain of Trace amine-associated receptor 1 (Homo sapiens) (Q96RJ0 whole entry, looked up): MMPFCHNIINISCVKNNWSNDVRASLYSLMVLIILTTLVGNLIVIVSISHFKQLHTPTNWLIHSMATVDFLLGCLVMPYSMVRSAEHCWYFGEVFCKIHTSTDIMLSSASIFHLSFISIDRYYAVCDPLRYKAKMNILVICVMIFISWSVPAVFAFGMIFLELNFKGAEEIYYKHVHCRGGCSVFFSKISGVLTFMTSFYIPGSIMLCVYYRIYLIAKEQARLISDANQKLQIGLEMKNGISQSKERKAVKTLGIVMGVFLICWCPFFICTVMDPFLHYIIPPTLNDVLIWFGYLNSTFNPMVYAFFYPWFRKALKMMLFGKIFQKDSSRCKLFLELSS

In this assay the target is Trace amine-associated receptor 1 (Homo sapiens) (UniProt Q96RJ0). Briefly: human TAAR1 agonists, primary screen, Fluo-8 calcium fluorescence, CHO RD-HGA16 cells (AID 624467). The following applies: CHO RD-HGA16 TAAR1, Fluo-8 calcium fluorescence; at 3 µM; active compounds read high; vehicle wells 0%, saturating PEA agonist 100%. The method in brief: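 test system = CHO RD-HGA16 cells carrying human TAAR1 plus Gα16 | schedule = 17-24 h seeding, 75 min 37 °C dye, 30 min RT | compound dosing = 3 µM single concentration | control set = DMSO and PEA EC100 | replicates = n 1 | signal = Fluo-8 fluorescence, 5 s baseline then 140 s kinetic read | measure = percent activation vs PEA EC100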
Regarding `S=C(Nc1cccc(Br)c1)N1CCn2cccc2C1c1cccnc1` (stereo not drawn), the activation is 11.1% (inactive).

Consider `O=C(NS(=O)(=O)c1cccs1)[C@H]1O[C@@H](n2ccc(=O)[nH]c2=O)[C@H](O)[C@@H]1O`, for which the activation was 0.38% (inactive). The same measure for `CC(C)(C)n1ncc2c(=O)n(Cc3c(Cl)cccc3Br)cnc21`: 38.2% (active); for `COc1ccc(-c2c(C#Cc3ccccc3)c3ccccc3n2C)cc1`: 1.86% (inactive); for `O=S(=O)(c1ccc(Br)c2ccccc12)N1CCOCC1`: 3.96% (inactive).

For `O=C(Nc1ccncc1)Nc1ccc(F)cc1`, the activation is 78.9% (active).

Turning to `O=S(=O)(c1cccs1)N1CCc2ccccc2C1`, the activation is 13% (inactive). Next, `C=CCN=C1NC(c2cccc(C(F)(F)F)c2)C(C(=O)OC)=C(C)N1C` (stereo not drawn): -0.19% (inactive). Consider `CCCCCCCCCCOC(=O)Cn1c(COc2ccc(C)cc2)[n+](C)c2ccccc21`, for which the activation is 74.1% (active). Next, `Cc1cc(OC(=O)NCCc2ccc(F)cc2)ccc1F`: 3.75% (inactive); `Cc1cccc(OCCNC(=S)NC(=O)c2cccnc2)c1`: -0.63% (inactive). For the compound `COC(=O)c1c(-c2ccc(OC)cc2)c2c(c3c4ccccc4n(S(=O)(=O)c4ccc(C)cc4)c13)C(=O)N(C)C2`, the activation was -0.97% (inactive).

Turning to `Cc1ccc(C)c(CN2CCC(CNC(=O)C3CCCN(c4ncnc5c4nc4n5CCCCC4)C3)CC2)c1` (stereo not drawn), the activation was -0.04% (inactive). As to `COc1ccc2c(c1)CCc1c(C(=O)N3CCc4ccccc4C3)noc1-2`, the activation is 13.8% (inactive). On to `c1ccc2c(NC3C4CC5CC(C4)CC3C5)nc(N3CCOCC3)nc2c1` (stereo not drawn), for which the activation was 28.9% (inactive). The same measure for `CC(C)(C)C(c1nc2ccccc2[nH]1)n1c(Cc2csc3ccccc23)nc2ccccc21` (stereo not drawn): 0.77% (inactive); for `Cc1cc(C)c([N+](=O)[O-])cc1-c1ccc(/C=N/NC(=O)c2nonc2N)o1`: 41% (active). As for `CCOc1ccc(Cn2c(SCCCCC#N)nc3c2c(=O)n(C)c(=O)n3C)cc1OCC`, the activation is 17.1% (inactive). With `Cn1c(=O)c(=O)n(C)c2cc(S(=O)(=O)NCCN3CCN(c4ccccc4F)CC3)ccc21`, the activation is -1.59% (inactive). The same measure for `COc1ccc(Cl)cc1C(=O)NNC(=S)NC(=O)/C=C/c1ccco1`: 55.3% (active); for `O=C(CN(c1cccc(Cl)c1)S(=O)(=O)c1ccccc1)NN=C1CCCC1`: -0.99% (inactive); for `NS(=O)(=O)c1ccc(CNC(=S)NC(=O)c2ccco2)cc1`: 1.56% (inactive). Next, `O=C(Cn1cncn1)N/N=C/c1c2ccccc2cc2ccccc12`: 6.44% (inactive).

`O=C1CC(Sc2ncn[nH]2)C(=O)N1c1ccccc1` (stereo not drawn): the activation is 4.92% (inactive). With `CC(=O)N1C[C@@H](CO)[C@@H](N(C)C(=O)C(C)(C)C)C[C@H]1c1ccccc1Br`, the activation was 3.7% (inactive).

`C=CCNC(=O)/C=C/c1ccc(C(C)C)cc1`: the activation is -2.85% (inactive). The same measure for `C[C@@H](CN1C2=NC[C@@H](Cc3ccccc3)N2C[C@H]1Cc1ccc(O)cc1)NC(=O)CCC1CCCCC1`: -0.01% (inactive); for `OC(CNCCc1ccc(Cl)cc1Cl)COc1ccccc1` (stereo not drawn): 86% (active). For the compound `CC1CCCN(c2ccc(C(=O)NCCc3ccccc3)cn2)C1` (stereo not drawn), the activation is 41.2% (active).

`COC(=O)[C@]12C[C@H](CC(=O)NCCCCc3ccccc3)C(=O)N(Cc3ccc4c(c3)OCO4)C1=C[C@H](C(C)(C)C)O[C@@H]2C`: the activation is 5.91% (inactive). Take `N#Cc1cccc(C(=O)NCC2CCN(C(=O)C(=O)c3cc4ccccc4o3)CC2)c1`: the activation was 2.73% (inactive). Next, `COc1cc(OC)c(NC(=O)C2CCCN2C(=O)OCc2ccccc2)cc1Cl` (stereo not drawn): 1.2% (inactive); `Fc1ccc(NC(=S)N2CCc3[nH]c4ccccc4c3C2)cc1`: 51.5% (active). On to `COc1ccccc1-c1ccc([C@@H]2C[C@H]3[C@H](CON3C)CN2S(=O)(=O)c2cc(Cl)cc(Cl)c2)cc1`, for which the activation is 0.17% (inactive). Next, `CC(C)[C@H]1COCCS(=O)(=O)N1Cc1ccccc1-c1cccc2c1sc1ccccc12`: 1.46% (inactive); `CCOC(=O)Cc1csc(NC(=O)Nc2ccccc2)n1`: 51.5% (active); `O=C1[C@@H](c2ccccc2)[C@@H](c2ccccc2)N1c1ccccc1`: 3.32% (inactive).

`Cc1nc2c(C(=O)NCc3cccs3)cnn2c(C)c1Cc1ccc(F)cc1`: the activation was -1.18% (inactive). As for `COc1ccc(CNS(=O)(=O)c2cc(Br)ccc2Br)cc1`, the activation was 3.49% (inactive). The same measure for `C=CCNC(=O)c1sc(SC)cc1-c1ccc(Cl)cc1`: 4.3% (inactive); for `COc1ccc(NC(=O)C2(C)Cc3c(-c4ccc(C(N)=O)cc4)ccnc3O2)cc1` (stereo not drawn): 1.37% (inactive); for `Cc1ccccc1-c1nc(CS(=O)(=O)CC(=O)N2CCc3ccccc3C2)c(C)o1`: 45.5% (active). The same measure for `Cc1ccsc1C(=O)NNC(=O)COc1ccc(Br)cc1`: 1.12% (inactive). Next, `Cc1ccc(O)c(-c2cc(C(=O)NCc3ccccc3)[nH]n2)c1`: 8.4% (inactive). Take `Cc1cccc(N(C(=O)c2ccc(CN3CCOCC3)o2)C(C(=O)NC2CCCCC2)c2ccc(F)cc2)c1` (stereo not drawn): the activation is 0.09% (inactive). For the compound `Cc1cc2oc(=O)cc(-c3ccccc3)c2c(C)c1-c1ccc(OC(F)(F)F)cc1`, the activation is 2.46% (inactive). For the compound `O=C(CN1CCc2ccccc21)NC(c1ccccc1)c1ccccc1`, the activation is -0.06% (inactive).

Regarding `O=C1CC(C(F)(F)C(F)(F)C(F)(F)C(F)(F)F)=Nc2ccccc2N1`, the activation was -0.77% (inactive). Next, `C[C@H](O)[C@@H]1CN2CCc3ccc(-c4ccc5c(c4)OCO5)cc3[C@@H]2C[C@@H]1N(C)C(=O)C1CCCCC1`: -1.03% (inactive). Next, `COc1ccc(N2C(=O)CC(Nc3ccc(F)cc3)C2=O)c([N+](=O)[O-])c1` (stereo not drawn): 2.14% (inactive); `O=C(NCc1ccccc1)[C@H]1CCCN1C(=O)[C@@H]1CCCN1C(=O)c1ccc(Cl)cc1Cl`: 0.11% (inactive). The same measure for `O=C(/C=C/[C@H]1O[C@@H](n2cnc3c(NC(=O)c4ccccc4)ncnc32)[C@H](O)[C@@H]1O)NCc1ccccc1`: 54.8% (active); for `CCOC(=O)C1CCCN(C(=O)C2CCN(c3nnc(-n4cccc4)s3)CC2)C1` (stereo not drawn): -0.39% (inactive); for `CCN(CC)Cc1nc2sc(C)c(C)c2c(=O)[nH]1`: 7.06% (inactive).

Regarding `COc1ccc(Cl)cc1C(=O)NNC(=O)c1nc2nc(C)cc(C)n2n1`, the activation was -0.4% (inactive). For the compound `O=C(C(=O)N1CCN(c2ccccc2)CC1)c1ccc2c(c1)OCO2`, the activation was -0.35% (inactive).

Turning to `CC(Oc1ccc(Cl)cc1)C(=O)OCC(=O)Nc1ncc(Cl)cc1Cl` (stereo not drawn), the activation was 74.1% (active). The same measure for `Cc1nc(-c2ccc(Cl)cc2)sc1C1(C)CC(c2ccccc2F)=NO1` (stereo not drawn): -1.12% (inactive); for `O=S1(=O)c2c(cccc2N2CCCCC2)O[C@H](COCc2ccccc2)CN1C1CC1`: -0.15% (inactive). The same measure for `Nc1c(C(=O)c2cccs2)sc2nsc(SCCN3CCCCC3)c12`: 95.1% (active). Turning to `Cc1onc(-c2ccccc2)c1C(=O)NNC(=S)NC(=O)c1ccc(F)cc1`, the activation is 112% (active). Next, `CCOC(=O)c1csc(NC(=O)Nc2cccc(OC)c2)n1`: 14.4% (inactive); `COC(=O)c1ccc2nc(-c3cccc(Br)c3)c(Cc3ccccc3C(F)(F)F)n2c1`: 4.12% (inactive). As to `COC(=O)[C@]12C[C@H](CC(=O)NCc3ccccc3)C(=O)N(CCC3=CCCCC3)C1=C[C@H](C(C)(C)C)O[C@@H]2C`, the activation is -2.08% (inactive).

Take `CC(C)C[C@H](NC(=O)CC1CCCC1)C(=O)N1CCC[C@H]1C(=O)NCc1ccccc1`: the activation is 1.37% (inactive).

In the case of `COC(=O)C1=C(C)N(Cc2ccccc2C(F)(F)F)C(=NCc2ccc(C(F)(F)F)cc2)NC1c1ccc(F)cc1` (stereo not drawn), the activation was 0.73% (inactive). Turning to `COc1cccc(CC(=O)N2CCN(C(=O)C(=O)c3cccc(C(F)(F)F)c3)CC2)c1`, the activation was -0.34% (inactive). The same measure for `COC(=O)[C@]12C[C@H](CC(=O)NCCc3ccccc3OC)C(=O)N(Cc3ccccc3)C1=C[C@H](C(C)C)O[C@@H]2C1CC1`: 30.4% (inactive); for `NC(N)=N/N=C/c1ccc(OCc2ccc(Cl)cc2Cl)cc1`: 84.3% (active); for `Nc1[nH]c(C(=O)c2ccccc2)c(-c2ccc(Cl)cc2Cl)c1C(=O)c1ccccc1`: 1.29% (inactive). The same measure for `COCc1cc(N2CCN(C(=O)OC(C)(C)C)C[C@@H]2C)ccc1N1CCN(Cc2ccccc2)[C@H](C)C1`: -1.74% (inactive); for `Cc1c(C(=O)NCc2ccc(C#N)cc2)sc(=O)n1Cc1ccc(C(=O)N(C)C)cc1`: 2.3% (inactive). In the case of `Cc1ccccc1N/C(SCc1ccc(Cl)cc1)=C(/C#N)C(N)=O`, the activation was 6.27% (inactive). Next, `O=C(COC(=O)Cc1ccccc1F)NCCc1ccccc1`: 47.4% (active). The same measure for `COc1cccc(CN(C)C(=O)CC[C@H]2O[C@@H](n3cnc4c(NC(=O)c5ccccc5)ncnc43)[C@H](O)[C@@H]2O)c1`: 0.18% (inactive). As for `CC(=O)Nc1ccccc1Sc1ccc2c3c(cccc13)C(=O)N(c1ccc(C)cc1)C2=O`, the activation is 47.3% (active). Next, `CCC(Sc1nncn1C)C(=O)Nc1nnc(-c2ccc(Cl)cc2)s1` (stereo not drawn): 0.73% (inactive); `CCN(CCN(C)C)C(=O)c1ccc2nc(C)c(N(C)C(=O)CCc3ccccc3)n2c1`: 1.46% (inactive); `CC1CCN(C(=O)CCc2nnc3ccc(NCc4ccco4)nn23)CC1`: 6.46% (inactive). In the case of `NC(=O)COc1ccc(/C=N/NC(=O)C2CCCN2S(=O)(=O)c2ccc(Cl)cc2)cc1` (stereo not drawn), the activation is 5.15% (inactive). For `CCOc1ccc(Br)cc1S(=O)(=O)N1CCC(C(=O)O)CC1`, the activation was -0.19% (inactive).

For the compound `CCOC(=O)C1CCN(S(=O)(=O)c2ccc3c(c2)N(C(C)=O)CCO3)CC1`, the activation was -0.05% (inactive). The same measure for `Nc1c(NCCc2ccccc2)c2ccccc2oc1=O`: 88.1% (active); for `CC(C)(C)n1ncc2c(=O)n(Cc3ccc(Cl)cc3)cnc21`: 11.1% (inactive); for `Cc1nn2c3cc(N4CCOCC4)ccc3nc2c2ccccc12`: 2.7% (inactive).

`CCOC(=O)CC1(NC(=O)c2cc(COc3cncc(Cl)c3)on2)CCCCC1`: the activation is 4.12% (inactive). Next, `COc1ccc(C(=O)NNC(=S)NC(=O)c2ccccc2)cc1`: 130% (active); `Cc1ccc(C2NC(C(=O)O)CS2)cc1` (stereo not drawn): 6.54% (inactive).
